FLuc inhib CS: Photinus pyralis luciferase inhibition counter-screen | P08659 | ATPLite firefly luciferase biochemical luminescence, 10 min | inhibition, % at 10 µM | 200,000 compounds, 1.5% hits | AID 1006;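 active means inhibition above about 50% when tested at 10 µM, limit read from the data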
Target sequence (P08659 whole entry, looked up): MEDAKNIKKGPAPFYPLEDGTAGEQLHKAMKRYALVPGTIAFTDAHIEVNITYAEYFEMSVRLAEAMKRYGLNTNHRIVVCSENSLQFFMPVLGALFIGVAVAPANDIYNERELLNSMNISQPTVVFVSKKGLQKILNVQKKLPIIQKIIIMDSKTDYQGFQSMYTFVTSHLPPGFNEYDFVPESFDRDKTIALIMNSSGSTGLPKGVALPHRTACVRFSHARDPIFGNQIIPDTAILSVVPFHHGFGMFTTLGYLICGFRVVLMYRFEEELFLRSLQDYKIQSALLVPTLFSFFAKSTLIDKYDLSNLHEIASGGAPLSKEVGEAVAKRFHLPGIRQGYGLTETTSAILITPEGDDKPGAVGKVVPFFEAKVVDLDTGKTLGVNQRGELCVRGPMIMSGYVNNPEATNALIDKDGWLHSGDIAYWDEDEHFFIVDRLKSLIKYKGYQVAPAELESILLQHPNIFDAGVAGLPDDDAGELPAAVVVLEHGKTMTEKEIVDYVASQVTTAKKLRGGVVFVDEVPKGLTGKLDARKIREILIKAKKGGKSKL
FLuc act counter: affects firefly luciferase, flagging false hits in luciferase stimulation screens; P08659; 200,000 tested, under 10 active; activation factor at 10 µM; ATPlite luciferase biochemical, luminescence, 10 min; 0 = ATP-free wells, 1 = DMSO control;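 active means luciferase activation factor, scaled between plate controls, of at least 2 with compound at 10 µM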
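Assay system: Luciferase/luciferin detection reagent, cell-free biochemical luciferase assay / Also added: ATP substrate / Schedule: 10 min at ambient temperature / Measured by: luminescence measurement of luciferase light output / Benchmarks: low control with PBS replacing ATP, high control enzyme plus ATP without compound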
PPC-1+TRAIL kill: kills PPC-1 cancer cells in the presence of TRAIL. 220,000 compounds, 0.41% hits. PPC-1 cells + TRAIL, ATPLite viability luminescence. AID 1443. cell killing (% activity), % at 4 µM or 5 µM;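 active means cell killing above 50% in the first pass at 4 µM, then a duplicate retest at 5 µM averaging 50% or more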
TRAIL sens C8: sensitizes caspase-8 expressing cells to TRAIL. NB7+C8 cells + TRAIL, ATPlite viability luminescence. inhibition (viability loss, TRAIL sensitization), % at 10 µM. 360,000 compounds, 1% hits. AID 624354;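 active means compounds causing at least 50% loss of cell viability in the single-dose screen, relative to plate controls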
A number is an active result; - = inactive; . = no result given; ! = repeats disagree. An excerpt weighted towards active compounds, which were near 1.6% of everything screened.

SMILES	FLuc inhib CS	FLuc act counter	PPC-1+TRAIL kill	TRAIL sens C8
COc1ccc(NC(=O)c2ccc(-c3csc(C)n3)cc2)cc1	.	.	.	-
CCC(C)Sc1ccc([C@@H]2[C@@H]3C(=O)N(C)C(=O)[C@@H]3[C@]3(C(=O)OC)CCCCN23)cc1 (some centres not stated)	.	.	.	-
C/C(=N/OC(=O)c1c(-c2c(Cl)cccc2Cl)noc1C)c1cnccn1	-	-	-	-
CCOc1ccc(-n2c(C)cc(/C=C3/C(=N)N4C(=NC3=O)SN=C4S(C)(=O)=O)c2C)cc1	-	-	-	-
CCOC(=O)c1c(CSC(=N)N)n(-c2ccc(C)cc2)c2cc(Br)c(OC(C)=O)cc12	-	-	-	93
CCOC(=O)COc1ccc(-c2nnc(-c3ccccc3)o2)cc1	-	-	-	49.0
O=C(COC(=O)Cc1ccc(S(=O)(=O)N2CCOCC2)s1)Nc1ccccc1Cl	.	.	.	-
CSc1ncccc1C(=O)N1CCN(S(=O)(=O)c2ccc3c(c2)OCCO3)CC1	.	.	.	-
Cc1nc(-c2cccc(NC(=O)c3ccco3)c2)cs1	.	.	.	-
Cc1cccc(C)c1NC(=O)c1nc(S(=O)(=O)Cc2ccccc2)ncc1Cl	.	.	.	-
O=C(Cc1ccc(Cl)cc1)Nc1ncc([N+](=O)[O-])s1	-	-	-	-
COCC(C)n1c(C)cc(C(=O)COC(=O)c2n[nH]c3ccccc23)c1C (configuration not stated)	75.7	-	-	57.9
O=C(Nc1ccccc1-c1ccccc1)c1ccc(Cl)c([N+](=O)[O-])c1	-	-	94.0	-
COc1ccc(C(=O)N/N=C/c2cccc3cccnc23)cc1	59	-	-	-
Cc1ccn2cc(-c3ccc(NC(=O)c4ccco4)cc3)nc2c1	55.2	-	-	-
CCNc1nnc(CCn2nc(C)c(Br)c2C)s1	-	-	-	-
CCCOC(=O)c1ccc(-c2ccc(C=O)o2)cc1	-	-	50	-
COc1cc(Cl)c(NC2=CC(=O)C(=O)c3ccccc32)c(OC)c1	.	.	.	86.6
COc1ccc(C(=O)CN2C(=O)c3ccccc3S2(=O)=O)cc1	.	.	-	64.9
COc1ccccc1C(=O)O/N=C(\N)c1ccccc1Cl	-	-	-	-
COc1cccc(C(=O)O/N=C(\C)c2cnccn2)c1	65	-	-	-
O=C(Nc1ccc2[nH]ccc2c1)c1cccs1	.	.	-	62.6
O=C1C=C(Nc2cccnc2)c2ccccc2C1=O	.	.	.	70.0
CCOc1ccc(-c2nnc(-c3ccccc3)o2)cc1	74.8	-	-	58.1
CCCCCCCCCCCCCCC(O)C[N+](C)(CCO)CCO (configuration not stated)	.	.	.	87.8
SMILES	FLuc inhib CS	FLuc act counter	PPC-1+TRAIL kill	TRAIL sens C8
Oc1cc(NCc2ccc(F)cc2)cc2cccnc12	.	.	.	54
COc1ccccc1/C=N/NC(=O)c1csc(C)c1C	70.9	-	-	-
O=C(NCC1CCCO1)c1ccc2c3n(nc2c1)-c1ccccc1CO3 (configuration not stated)	.	.	-	51.0
O=C(COc1ccccc1)Nc1ccc(-c2ccc(N3CCOCC3)nn2)cc1	.	.	.	-
CCc1ccc(CNCc2ccc(F)cc2)cc1	-	-	66	-
C=CCNC(=S)N1CCC(C(=O)c2ccc(Cl)cc2)CC1	.	.	.	-
CCCOc1cccc(-c2cc(C(=O)NNC(=S)NCC)c3ccccc3n2)c1	-	-	-	-
CCOc1cc(C(=O)N/N=C/c2cn(-c3ccccc3)nc2-c2cc3ccccc3o2)cc(OCC)c1OCC	.	.	.	-
CN(C)c1ccc(-c2nc3ccccn3c2/N=C/c2ccc(Br)cc2)cc1	94	-	-	53
CN(C)c1ccc(C(CNC(=O)c2cccs2)N(C)C)cc1 (configuration not stated)	.	.	.	-
Cc1cc(N2CCOCC2)nc2ccc(NC(=O)CCC(=O)N3CCC(C)CC3)cc12	-	-	-	-
CC(C)(C)n1ncc2c(=O)n(CC(=O)c3ccccc3)cnc21	-	-	-	-
C(=C\c1ccco1)/c1nc2ccccc2[nH]1	82.8	-	-	51.3
Cc1ccc(C(=O)Nc2nnc(C)s2)cc1	58	-	-	-
COc1cccc(/C=N/Nc2nc3ccccc3n3cnnc23)c1O	-	-	-	54.0
Cc1cc(C)c(NN=c2c(=O)c3ccccc3c2=O)c(C)c1	-	-	-	-
Cc1cc(C(=O)CSc2ncccn2)c(C)n1Cc1ccco1	63.5	-	-	-
Cc1ccc(-n2[nH]c(C)c(/C=N/NC(=O)c3ccc(O)cc3O)c2=O)cc1	.	.	.	72.6
CC(C)Oc1cccc(-c2cc(C(=O)NC(=S)N(C)c3ccccc3C(=O)O)c3ccccc3n2)c1	64.0	-	-	-

Source: PubChem
